Results published in ChEMBL document CHEMBL4513216, “Probing the Open Global Health Chemical Diversity Library for Multistage-Active Starting Points for Next-Generation Antimalarials” (ACS Infect Dis, 2020).

Experiment: Toxicity liver stage against HepG2, at 10uM
Assay type: cell-based
Set-up: test concentration 10 uM, cell line HepG2-A16-CD81EGFP
Details: human, HepG2-A16-CD81EGFP cells; read-out: INHIBITION
Summary of the method: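 Uninfected HepG2-A16-CD81EGFP cells, 3 × 10^3 per well, 1536-well, plated on prespotted compound at 10 μM final, parasite-free screening media added to match infected plates; puromycin 10 μM positive, DMSO 0.5% negative; run in parallel with 48 h PbLuc assay at 37 °C, 5% CO2; viability by CellTiter-Glo luminescence, normalized to controls.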

Compound | cytotoxicity at 10 µM [%]
c1ccc(Cc2nnc([C@H]3CCN(C4CCCCC4)C3)o2)cc1 | -1.14
COc1ccccc1CN1C(=O)O[C@@H]2CN(Cc3cccc(C)n3)C[C@@H]21 | 2.64
CNC(=O)c1cccc(NC(=O)CN2CCCN(S(C)(=O)=O)CC2)c1 | 3.56
CC(C)Cc1ccc(S(=O)(=O)Nc2ccc(=O)n(C)c2)cc1 | 46.3
O=C(NCCc1nnc2n1CCCCC2)N1CCC2(CCCC2)CC1 | -7.94
Cc1nc(N2CCN(C(=O)C(C)(C)C)CC2)cc(-n2cnc(C)c2C)n1 | -23.2
CCCNc1ncc(-c2cc(C3CC3)nc(N)c2C#N)cn1 | 8.26
COC(=O)CC1CCCCN1CC(=O)Nc1ccc(F)cc1Cl (stereo unspecified) | 14
Cn1ncc2c(N3CC(N4CCCCC4)C3)nc(-c3ccncc3)nc21 | 5.18
CCc1nc(C)sc1C(=O)N1CCN(c2ncccc2C)CC1 | 1.39
CNC(=O)C1(CCCc2ccccn2)CN(Cc2scnc2C)C1 | 18
CC(C)n1ccnc1CN1CCCN(C(=O)c2cnn(C)c2)CC1 | -22.4
CC(NC(=O)N1CCC1)c1ccc(S(N)(=O)=O)cc1 (stereo unspecified) | -8.64
c1ncn(CC2CCCN(Cc3nc(-c4ccoc4)no3)C2)n1 (stereo unspecified) | -1.43
c1cnc(N2C[C@H]3CCN(c4cccnc4)C[C@H]3C2)nc1 | -14.7
CS(=O)(=O)N1CCO[C@@H]2CN(Cc3ccncc3)C[C@@H]2C1 | 4.5
O=C(NCCN1C(=O)c2ccccc2C1=O)c1scnc1Cl | -12.3
COc1ccc(Cl)cc1CN(C)CC(=O)Nc1ccnn1C(C)C1CC1 (stereo unspecified) | 4.85
CC(C)N1CCC(Cc2cncc(-c3ccccc3C(=O)O)n2)C1 (stereo unspecified) | -10
O=C1CN(Cc2cn(CC3CCN(C4CCSCC4)CC3)nn2)CCN1 | -48.2
CCS(=O)(=O)N1CCN(C(C)(C)CO)CC1 | -2.48
COc1cc(N2CCC3(CCN(Cc4nccs4)CC3)C2)ncn1 | -36
Cc1cc(C)nc(C2CCCN2C(=O)c2cnccn2)n1 (stereo unspecified) | 3.74

Compound | cytotoxicity at 10 µM [%]
CN1CCN(CC2CC2)C(=O)C12CCN(C(=O)CC(F)(F)F)CC2 | 8.75
Brc1csc(-c2noc(C3COCCO3)n2)c1 (stereo unspecified) | -1.92
CCSc1cc(C(=O)NCCNC(=O)Cc2ccccc2)ccn1 | -6.41
CCNC(=O)[C@@H]1C[C@@H](NC(=O)CSC)CN1Cc1ccncc1 | -1.87
Cc1cnn(CC2CCCN2C(=O)c2ccc(-n3cccn3)nc2)c1 (stereo unspecified) | -15.7
O=C(Cc1cccs1)NCc1ccnc(OC2CCOCC2)c1 | -1.22
CC(=O)N(C)CC(=O)Nc1cc(C(F)(F)F)c[nH]c1=O | 4.57
Cc1csc([C@@H]2C[C@@H]3CCN(C(=O)c4ccnnc4)C[C@H]3O2)n1 | 4.49
Cc1c(-c2cc(-c3cnn(C)c3C)n(CC(=O)NC3CC3)n2)cnn1C | 9.26
CCCC12CN3CC(C)(CN(C1)C3c1[nH]c(=O)[nH]c(=O)c1C)C2=O (stereo unspecified) | 3.15
CCC1=NC(SCC(=O)c2ccc(Cl)cc2)c2cc(CC)sc2N1 (stereo unspecified) | 8.16
CCCS(=O)(=O)N1CCCC1c1cccc(N(C)C)c1 (stereo unspecified) | 1.62
CN1C(=O)CC(c2cnn(C)c2)C12CCN(C(=O)c1ccco1)CC2 (stereo unspecified) | -75.5
Cn1cc(CN2CCc3onc(COc4cccnc4)c3C2)cn1 | 4.78
COC(=O)C1CCN(C(=O)c2nnc3ccc(Cl)cc3n2)CC1 | 12.3
Cc1nc(C2CCCN(C(=O)c3cccc4c3OCCO4)C2)no1 (stereo unspecified) | -8.93
CC(OCC(F)(F)F)C(=O)N1CCCCC1 (stereo unspecified) | -3.45
Cc1nccc(N[C@H]2CN(CCC(=O)NC3CCCC3)C[C@@H]2C2CC2)n1 | -4.57
Cc1noc(C)c1CNCc1c(C(C)C)nn(C)c1N1CCOCC1 | 4.8
O=C(O)c1ccccc1-c1ccc(CN2CCC(CO)CC2)cn1 | 2.45
CSCc1noc(CN2CC(Cc3ccccc3)CC2=O)n1 (stereo unspecified) | -0.404
COc1ccc(-c2nc(C(=O)NCC3CCOC3)cs2)cc1OC (stereo unspecified) | 2.39
Cn1nc2c(cc1=O)CN(Cc1coc(-c3ccc(F)cc3)n1)CC2 | -11.5

Compound | cytotoxicity at 10 µM [%]
Cc1nnc([C@@]23CCO[C@@H]2CCN(Cc2cccc4ccccc24)C3)o1 | -103
Cc1noc(NC(=O)c2ccc(OC(F)(F)F)cc2)n1 | 33.5
CC(C)Cc1cc(C(=O)NCC2CCCN(Cc3ccco3)C2)on1 (stereo unspecified) | -5.12
CCS(=O)(=O)c1ccccc1N1CCC(NC(=O)C2CC2)CC1 | -1.58
Cc1noc(NC(=O)c2ccc(Br)cc2)n1 | 32.9
O=C(c1ccc[nH]1)N1C[C@H](OCc2cccnc2)[C@H]2COC[C@H]21 | -10.4
Cc1cc(C(=O)N(C)Cc2ccoc2)c(NC(=O)C(C)(C)C)s1 | 12.1
Cc1ccc(CNC(=O)NC(C)CCS(C)(=O)=O)cc1F (stereo unspecified) | -146
O=C(NCCCNC(=O)C1CCC1)NCCn1cccc1 | 0.215
CCc1ccc(CN(C)C(=O)C2CC(=O)N(c3cccc(O)c3)C2)nc1 (stereo unspecified) | -3.57
CC1CN(C(=O)NCc2ccn(C)c2)CCN1CC(F)(F)F (stereo unspecified) | -4.32
CCCc1ccc2oc(C(=O)N3CCN(CCOC)CC3)c(C)c2c1 | -8.36
CCc1nnsc1C(=O)N1CCCN(Cc2ccc(F)cc2)CC1 | -3.69
COCCOc1ccc(NC(=O)C2CC(=O)N(C3CC3)C2)cn1 (stereo unspecified) | -6.93
c1cnc(NC[C@H]2OC[C@@H]3CCN(Cc4cccnc4)C[C@@H]32)nc1 | -3.12
c1cc(-c2cn[nH]c2)ccc1CN1CCCCC1 | 1.58
COc1cccc(CN2CCCCCC2c2cccc(F)c2)c1O (stereo unspecified) | 5.02
O=C(O)c1ccccc1-c1ccc(CNC(=O)C2CCOCC2)cc1 | 1.33
Cc1ccc(S(=O)(=O)N2CC(C)Oc3ncccc32)c(F)c1 (stereo unspecified) | 3.43
C1CN(CC2CCOCC2)Cc2c(COCC3CC3)nnn2C1 | -130
Cc1cc(CNC(=O)c2cc(C(C)C)n(C)n2)ccc1S(C)(=O)=O | -3.11
Cc1nccc(CN2CCC(c3nnsc3S(C)(=O)=O)CC2)n1 | 2.86
COCCCNC(=O)c1cc(OC)c2ccoc2c1 | 16.9

Compound | cytotoxicity at 10 µM [%]
c1ccc2c(c1)CC(Cc1cc(N3CCCC3)cnn1)CO2 (stereo unspecified) | -6.03
CC(=O)c1c(O)ccnc1C(F)(F)F | 2.34
CC(C(=O)N1CCn2cncc2C1)N1C[C@@H](C)O[C@@H](C)C1 (stereo partly specified) | 3.13
Cc1nc(-c2cccc(C(=O)O)c2)cc(C2CCN(C(C)C)C2)n1 (stereo unspecified) | 5.32
O=S(=O)(C1CC1)N1CCc2ncnc(N3CCCC3)c2CC1 | -98.6
CC(C)OCCC(=O)N1CCN(CC(O)c2ccccc2)CC1 (stereo unspecified) | -8.09
Cc1cnc(NC2CCc3c(ccc(=O)n3C)C2)nc1 (stereo unspecified) | -149
CCN(CC)Cc1cnc2n1CCN(Cc1c(C)noc1C)CC2 | 11.2
O=C(NC[C@@H]1CCCO1)c1cccnc1N1CCCC1c1ccccc1 (stereo partly specified) | 3.95
CN1C[C@@H](C(=O)NC(C)(C)C)[C@@]2(CCc3ccccc3C(=O)N2)C1 | -3.79
Cn1nnc2c1C(COCC1CC1)CN(C(=O)C1=CCCC1)C2 (stereo unspecified) | -102
Cc1occc1C(=O)NCC(=O)N(C)CCCOc1ccccc1 | -50.2
COCCN(Cc1ccccn1)C(=O)CC1OCCc2ccsc21 (stereo unspecified) | -39
COc1c(CNCc2ccc(OCC(N)=O)cc2)c(C)nn1C | -3.81
CCN(CC)CC(=O)N1CCCCC1c1nc(C)cs1 (stereo unspecified) | -5.78
Cc1ncsc1CCN(C)C(=O)c1ccc(CN2CCCCC2)cc1 | -4.38
CC(=O)N(Cc1noc(C2CC2)n1)C1CCN(Cc2ccccc2)C1 (stereo unspecified) | -5.59
CNS(=O)(=O)CC(=O)N(C1CC1)C1Cc2ccccc2C1 | 3.45
CC(C)c1nn(C)c(N(C)C)c1CNCC(O)c1cccc(F)c1 (stereo unspecified) | -1.82
CC1(C)CNC(=O)c2nc(-c3nnc(-c4ccccc4)[nH]3)[nH]c2C1 | -5.79
O=C(NCc1ccccc1F)N1CCC(C2OCCO2)CC1 | 2.76
CN(C(=O)c1ccc(C#N)cc1)c1nnc(C2CCOC2)s1 (stereo unspecified) | 0.36
COc1ccc(Cn2ccnc2)cc1F | -7.27

Compound | cytotoxicity at 10 µM [%]
COCCN1CCC(CN(C)c2nc3c(s2)c(C)nn3C)C1 (stereo unspecified) | -4.36
O=C1CCC(=O)c2oc3ccccc3c2N1 | 4.34
NC(=O)C(CNC(=O)CCc1ccsc1)Cc1ccc(F)cc1 (stereo unspecified) | 21.2
CCc1nnsc1C(=O)N1CCCC(n2nc(C)nc2C)C1 (stereo unspecified) | 4.63
COc1cccc(CCC(=O)N2CCN(CC(C)(C)O)CC2)c1 | -8.39
COc1c(CNC2CCCc3ccccc32)c(C)nn1C (stereo unspecified) | -0.808
Cc1nn(C)cc1NC(=O)CN1CCC(Oc2cnccn2)CC1 | -4.19
CC(C)(CNC(=O)C(C)(C)c1ccccc1F)C(N)=O | 6.38
Cc1cccc(OC2CCN(C(=O)CNC(=O)N(C)C)CC2)c1 | -0.951
CCc1noc(C(C)N2CCC(NS(=O)(=O)c3ccccc3)CC2)n1 (stereo unspecified) | 7.87
Cc1cc2cccc(NC(=O)N3CC[C@H]4CC[C@@H](C3)N4C)c2o1 | 7.89
Cc1cccc(CC(=O)Nc2cccnc2N2CCC(CO)CC2)c1 | -2.23
CC(C)(CO)Nc1cc(-c2ccncc2)ncn1 | -0.89
CCN1CC(CN(C)Cc2nc(-c3ccoc3)oc2C)CC1=O (stereo unspecified) | -5.13
O=C(c1ccco1)N(CC(F)(F)F)C1CCOCC1 | -12.3
CC1CN(CC(=O)NCc2ccc(F)cc2)CCN1c1nccs1 (stereo unspecified) | -1.22
CC(C)Cc1cc(NC(=O)c2ccccn2)n(C)n1 | -7.22
O=c1cc(-c2ccncc2)nc(-c2ccc(CN3CC[C@H](O)C3)cc2)[nH]1 | 4.48
CC(=O)N1CCC(c2ccnc(Nc3ccc(C)cn3)n2)C1 (stereo unspecified) | -16.7
